Test results from ChEMBL document CHEMBL1143786, “Constrained analogs of CB-1 antagonists: 1,5,6,7-Tetrahydro-4H-pyrrolo[3,2-c]pyridine-4-one derivatives” (Bioorg Med Chem Lett, 2007).

How the values were obtained:
[1] = target: T1, Cannabinoid receptor 1 (Homo sapiens, UniProt P21554); experiment: Displacement of [3H]CP-55940 from human CB1 receptor expressed in HEK cells; assay type: cell-based, HEK293
In short: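 Membranes from HEK 293 cells expressing human CB-1, suspended in ice-cold 50 mM Tris pH 7.4, 2.5 mM EDTA, 5 mM MgCl2, 0.1% fatty acid free BSA; 3.3 µg protein incubated with 0.3 nM [3H]CP 55940 and graded compound, 30 °C, 90 min with shaking, triplicate. Nonspecific binding defined with 10 µM WIN 55212-2; filtration through GF/C, scintillation counting; Ki via Cheng–Prusoff from nonlinear-regression IC50.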

[2] = target: Cannabinoid receptor 2 (Homo sapiens, UniProt P34972); experiment: Displacement of [3H]CP-55940 from human CB2 receptor expressed in HEK cells; assay type: cell-based, HEK293
Sequence of Cannabinoid receptor 2 (P34972 whole entry): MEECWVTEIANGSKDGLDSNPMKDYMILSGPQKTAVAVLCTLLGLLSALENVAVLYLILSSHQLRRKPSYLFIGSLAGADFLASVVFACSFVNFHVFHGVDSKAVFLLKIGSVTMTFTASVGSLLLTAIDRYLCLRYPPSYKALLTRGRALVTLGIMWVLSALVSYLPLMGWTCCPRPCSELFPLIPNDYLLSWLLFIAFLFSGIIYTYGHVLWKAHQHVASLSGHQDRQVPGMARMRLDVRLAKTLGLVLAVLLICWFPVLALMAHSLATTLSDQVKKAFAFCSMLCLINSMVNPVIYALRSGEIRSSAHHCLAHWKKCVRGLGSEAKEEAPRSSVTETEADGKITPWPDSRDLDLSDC
In short: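 Membranes from HEK 293 cells expressing human CB-2, in ice-cold 50 mM Tris pH 7.4, 2.5 mM EDTA, 5 mM MgCl2, 0.1% fatty-acid-free BSA. 3.3 µg protein with 0.3 nM [3H]CP 55940 and varying competitor, triplicate, 30 °C for 90 min with shaking. Nonspecific binding with 10 µM WIN 55212-2. Filtration onto GF/C, scintillation counting; Ki from IC50 by Cheng–Prusoff.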

[3] = tested on: Rattus norvegicus; experiment: Reduction in body weight in genetically obese Zucker rat at 5 mg/kg, po qd; assay type: functional; set-up: scale not given: the % may be the effect or the level left
In short: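 Zucker fa/fa rats, single-housed on grid floors, sham-dosed with vehicle for at least 5 days, then weight-matched on 2-day baseline. Daily oral dosing at 5 mg/kg, 2 mL/kg, in PEG/methanesulfonic acid (80:20) before the nocturnal feeding phase. Body weight recorded daily over 9 days; mean ± SEM, 9–10 rats/group.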

[4] = tested on: Rattus norvegicus; experiment: Reduction in food intake in fasted-refed Wistar rat at 10 mg/kg, po after 4 hrs; assay type: functional; set-up: scale not given: the % may be the effect or the level left
In short: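 Wistar rats fasted overnight (18 h), then given vehicle or compound orally at 10 mg/kg as a suspension in 30% cyclodextrin, 2 mL/kg, 1 h before re-feeding. Cumulative food intake from pre-weighed jars at 30, 60, 90, 180 and 240 min.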

[5] = AUC ( 0 to 2 hrs) in Wistar rat at 10 mg/kg, po; assay type: ADME, organism-based; set-up: time < 2 hr, dose 10 mg/kg, route oral; details: plasma
In short: (§1)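 Male Wistar rats, single oral dose of 10 mg/kg. Plasma exposure measured as Cmax and as AUC over 0–2 h.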

[6] = Cmax in Wistar rat at 10 mg/kg, po; assay type: ADME, organism-based; set-up: dose 10 mg/kg, route oral; details: in vivo; in short: as §1
[7] = target: T1, Cannabinoid receptor 1; experiment: Antagonist activity at CB1 receptor; assay type: functional

T1 sequence (P21554 whole entry): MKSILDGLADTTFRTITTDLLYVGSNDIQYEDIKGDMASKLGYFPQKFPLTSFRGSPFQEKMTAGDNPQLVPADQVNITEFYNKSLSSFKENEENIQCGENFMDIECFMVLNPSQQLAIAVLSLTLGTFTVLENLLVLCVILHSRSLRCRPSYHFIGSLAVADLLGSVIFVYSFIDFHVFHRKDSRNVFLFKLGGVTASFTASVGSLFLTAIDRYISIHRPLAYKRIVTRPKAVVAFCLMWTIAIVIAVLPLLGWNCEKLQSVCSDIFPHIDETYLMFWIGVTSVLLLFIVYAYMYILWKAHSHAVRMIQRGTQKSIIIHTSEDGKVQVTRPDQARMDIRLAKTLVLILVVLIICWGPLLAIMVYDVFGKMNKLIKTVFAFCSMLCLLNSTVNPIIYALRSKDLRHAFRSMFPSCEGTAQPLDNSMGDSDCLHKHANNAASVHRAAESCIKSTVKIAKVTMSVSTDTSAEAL

| SMILES | Ki [1] [nM] | IC50 [1] [nM] | also measured |
| --- | --- | --- | --- |
| Cc1c2c(n(-c3ccccc3Cl)c1-c1ccc(Cl)cc1)CCN(N1CCCCC1)C2=O | 3.5 |  | Ki [2]: 1100 nM |
| Cc1c2c(n(-c3ccc(Cl)cc3Cl)c1-c1ccccc1)CCN(C1CCCCC1)C2=O |  | 16 |  |
| COc1ccc(-c2c(C)c3c(n2-c2ccccc2Cl)CCN(C2CCCCC2)C3=O)cc1 | 7.5 |  |  |
| Cc1c2c(n(-c3ccccc3Cl)c1-c1ccc(Cl)cc1)CCN(C1CCCCC1)C2=O | 2.8 |  |  |
| Cc1c2c(n(-c3c(Cl)cccc3Cl)c1-c1ccc(Cl)cc1)CCN(C1CCCCC1)C2=O | 200 |  |  |
| Cc1c(C(=O)NN2CCCCC2)nn(-c2ccc(Cl)cc2Cl)c1-c1ccc(Cl)cc1 [RIMONABANT] |  |  | Activity [3]: -5.6% |
| COc1ccc(-c2c(C)c3c(n2-c2ccccc2Cl)CCN(N2CCCCC2)C3=O)cc1 | 20 |  | Activity [4]: 36%; AUC(0-t) at 2 h [5]: 0.58 µM·h; Cmax [6]: 620 nM; Activity [3]: -3%; Ki [2]: 850 nM |
| Cc1c2c(n(-c3ccc(Cl)cc3Cl)c1-c1cccc(N)c1)CCN(C1CCCCC1)C2=O | 450 |  |  |
| Cc1c2c(n(-c3ccc(Cl)cc3)c1-c1ccc(Cl)cc1)CCN(C1CCCCC1)C2=O | > 2500 |  |  |
| Cc1cn(-c2ccc(Cl)cc2Cl)c2c1C(=O)N(C1CCCCC1)CC2 | 240 |  |  |
| C=Cc1ccc(-c2c(C)c3c(n2-c2ccc(Cl)cc2Cl)CCN(C2CCCCC2)C3=O)cc1 | 9.8 |  |  |
| COc1cccc(-c2c(C)c3c(n2-c2ccc(Cl)cc2Cl)CCN(C2CCCCC2)C3=O)c1 |  | 6.8 |  |
| Cc1c2c(n(-c3ccc(Cl)cc3Cl)c1-c1ccc(N)cc1)CCN(C1CCCCC1)C2=O | 920 |  |  |
| Cc1c2c(n(-c3ccc(Cl)cc3Cl)c1-c1cc3ccccc3s1)CCN(C1CCCCC1)C2=O |  | 23 |  |
| Cc1c2c(n(-c3ccc(Cl)cc3Cl)c1-c1ccc(C(F)(F)F)cc1)CCN(C1CCCCC1)C2=O | 4.1 |  |  |
| Cc1c2c(n(-c3ccc(Cl)cc3)c1-c1ccc(Cl)cc1Cl)CCN(C1CCCCC1)C2=O | > 2500 |  |  |
| CSc1ccc(-c2c(C)c3c(n2-c2ccc(Cl)cc2Cl)CCN(C2CCCCC2)C3=O)cc1 | > 2500 |  |  |
| Cc1c2c(n(-c3ccc(Cl)cc3Cl)c1-c1cccs1)CCN(C1CCCCC1)C2=O |  | 19 |  |

| SMILES | Ki [1] [nM] | IC50 [1] [nM] | also measured |
| --- | --- | --- | --- |
| COc1ccc(-c2c(C)c3c(n2-c2ccccc2C)CCN(C2CCCCC2)C3=O)cc1 |  | 22 |  |
| Cc1ccccc1-n1c2c(c(C)c1-c1ccc(F)cc1)C(=O)N(C1CCCCC1)CC2 |  | 40 |  |
| COc1ccc(-c2c(C)c3c(n2-c2ccc(Cl)cc2Cl)CCN(C2CCCCC2)C3=O)cc1OC | 5.5 |  |  |
| COc1ccc(-c2c(C)c3c(n2-c2ccc(Cl)cc2Cl)CCN(C2CCCCC2)C3=O)cc1 | 7.9 |  |  |
| Cc1ccccc1-n1c2c(c(C)c1-c1ccc(C(F)(F)F)cc1)C(=O)N(C1CCCCC1)CC2 |  | 9.3 |  |
| Cc1c2c(n(-c3ccc(Cl)cc3Cl)c1-c1ccc(F)cc1)CCN(C1CCCCC1)C2=O | 6 |  |  |
| Cc1c2c(n(-c3ccc(Cl)cc3Cl)c1-c1cccnc1)CCN(C1CCCCC1)C2=O | 390 |  |  |
| Cc1cccc(-c2c(C)c3c(n2-c2ccc(Cl)cc2Cl)CCN(C2CCCCC2)C3=O)c1 |  | 17 |  |
| Cc1c2c(n(-c3ccc(Cl)cc3Cl)c1-c1ccc(Cl)cc1)CCN(N1CCCCC1)C2=O | 2.2 |  | Kb [7]: 12 nM; Ki [2]: 1300 nM |
| Cc1c2c(n(-c3ccc(Cl)cc3Cl)c1-c1ccc(Cl)cc1)CCN(C1CCCCC1)C2=O | 7.5 |  | Kb [7]: 6.5 nM; Cmax [6]: < 50 nM; Ki [2]: 8300 nM |
| Cc1c2c(n(-c3ccc(Cl)cc3Cl)c1-c1ccco1)CCN(C1CCCCC1)C2=O |  | 20 |  |
| Cc1c2c(n(-c3ccc(Cl)cc3Cl)c1-c1ccc(C(=O)O)cc1)CCN(C1CCCCC1)C2=O | > 2500 |  |  |
| Cc1ccc(-c2c(C)c3c(n2-c2ccc(Cl)cc2Cl)CCN(C2CCCCC2)C3=O)cc1 | 10 |  |  |
| Cc1c2c(n(-c3ccc(Cl)cc3Cl)c1-c1ccc3c(c1)OCO3)CCN(C1CCCCC1)C2=O |  | 12 |  |
| COc1ccc(-c2c(C)c3c(n2-c2ccccc2C)CCN(N2CCCCC2)C3=O)cc1 | 74 |  |  |
| Cc1c2c(n(-c3ccc(Cl)cc3Cl)c1-c1ccsc1)CCN(C1CCCCC1)C2=O |  | 37 |  |
| Cc1c2c(n(-c3ccc(Cl)cc3Cl)c1-c1cccc(C(F)(F)F)c1)CCN(C1CCCCC1)C2=O |  | 67 |  |
